# Experimental data from ChEMBL document CHEMBL3616436, “Synthesis, cytotoxicity and antimicrobial activity of thiourea derivatives incorporating 3-(trifluoromethyl)phenyl moiety” (Eur J Med Chem, 2015).
# Activity calls are given as the source filed them. No cut-off for these calls is given here.
# Experiments:
# [1] = test system: Vaccinia virus; test: Antiviral activity against Human Vaccinia virus ATCC VR-1549 infected in African green monkey Vero 76 cells assessed as reduction of virus-plaque formation after 3 days by crystal violet staining; assay type: functional, organism-based; conditions: Orthopoxvirus vaccinia, ATCC VR-1549, Vero, 72 h
# [2] = test system: Mammalian orthoreovirus 1; test: Antiviral activity against Reovirus type-1 ATCC VR-214 infected in BHK cells assessed as protection against virus-induced cytopathogenicity after 3 to 4 days by MTT assay; assay type: functional, cell-based; conditions: Mammalian orthoreovirus 1, ATCC VR-214, BHK
# Method in brief: (§1)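 Cells seeded in 96-well plates (BHK 5x10^4, MDBK 3x10^4 cells/well), grown overnight to confluence, infected at m.o.i. 0.01 (BHK for Reo-1, MDBK for BVDV); serial compound dilutions in maintenance medium with 0.5% inactivated FBS added after 1 h; viability by MTT after 3–4 days at 37°C; EC50 for 50% protection by linear regression.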
# [3] = Antiviral activity against Bovine viral diarrhea virus 1-NADL ATCC VR-534 infected in MDBK cells assessed as protection against virus-induced cytopathogenicity after 3 to 4 days by MTT assay; assay type: functional, cell-based; conditions: Bovine viral diarrhea virus isolates and strains, ATCC VR-534, MDBK; method in brief: as §1
# [4] = test system: Human alphaherpesvirus 1; test: Antiviral activity against Human herpesvirus 1 KOS ATCC VR-1493 infected in African green monkey Vero 76 cells assessed as reduction of virus-plaque formation after 3 days by crystal violet staining; assay type: functional, organism-based; conditions: Human alphaherpesvirus 1, KOS ATCC VR1493, Vero, 72 h
# Method in brief: (§2)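 Plaque reduction: Vero-76 at 2x10^5 cells/well grown to confluent monolayers, infected 2 h at 50–100 PFU/well; after removing unadsorbed virus, overlay of D-MEM, 1% inactivated FBS, 0.75% methylcellulose with or without serial compound dilutions; 3 days at 37°C, fixed and stained with crystal violet in 50% ethanol, plaques counted; EC50 by linear regression.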
# [5] = test system: Escherichia coli; test: Antimicrobial activity against Escherichia coli ATCC 25922 after 18 hrs by twofold serial microdilution method; assay type: functional, organism-based
# [6] = test system: Coxsackievirus B5; test: Antiviral activity against Human coxsackievirus B5 ATCC VR-29 infected in African green monkey Vero 76 cells assessed as reduction of virus-plaque formation after 3 days by crystal violet staining; assay type: functional, organism-based; conditions: Enterovirus B, ATCC VR-29, Vero, 72 h; method in brief: as §2
# [7] = Cytotoxicity against bovine MDBK cells assessed as cell viability after 48 to 96 hrs by MTT assay; assay type: cell-based, Bos taurus; conditions: cattle
# [8] = test system: Candida albicans; test: Antimicrobial activity against Candida albicans ATCC 90028 after 24 hrs by twofold serial microdilution method; assay type: functional, organism-based
# [9] = test system: Pseudomonas aeruginosa; test: Antimicrobial activity against Pseudomonas aeruginosa ATCC 15442 after 18 hrs by twofold serial microdilution method; assay type: functional, organism-based
# [10] = test system: Poliovirus 1; test: Antiviral activity against Poliovirus type 1 ATCC VR-1562 infected in African green monkey Vero 76 cells assessed as reduction of virus-plaque formation after 2 days by crystal violet staining; assay type: functional, organism-based; conditions: Enterovirus C, ATCC VR-1562, Vero, 48 h
# [11] = test system: Escherichia coli; test: Antimicrobial activity against Escherichia coli NCTC 8196 after 18 hrs by twofold serial microdilution method; assay type: functional, organism-based
# [12] = Cytotoxicity against human MT4 cells; assay type: cell-based
# [13] = test system: Human immunodeficiency virus 1; test: Antiviral activity against HIV1 3B infected in human MT4 cells assessed as protection against virus-induced cytopathogenicity by MTT assay; assay type: functional, organism-based; conditions: Human immunodeficiency virus 1, 3B
# [14] = test system: Bordetella bronchiseptica; test: Antimicrobial activity against Bordetella bronchiseptica ATCC 4617 after 18 hrs by twofold serial microdilution method; assay type: functional, organism-based
# [15] = test system: Escherichia coli; test: Antimicrobial activity against Escherichia coli ATCC 10538 after 18 hrs by twofold serial microdilution method; assay type: functional, organism-based
# [16] = test system: Candida parapsilosis; test: Antimicrobial activity against Candida parapsilosis ATCC 22019 after 24 hrs by twofold serial microdilution method; assay type: functional, organism-based
# [17] = test system: Vesicular stomatitis virus; test: Antiviral activity against Vesicular stomatitis virus ATCC VR 1540 infected in African green monkey Vero 76 cells assessed as reduction of virus-plaque formation after 2 days by crystal violet staining; assay type: functional, organism-based; conditions: ATCC VR 1540, Vero, 48 h
# [18] = test system: Yellow fever virus; test: Antiviral activity against Yellow fever virus 17D infected in BHK cells assessed as protection against virus-induced cytopathogenicity after 3 to 4 days by MTT assay; assay type: functional, cell-based
# [19] = Cytotoxicity against African green monkey Vero 76 cells assessed as cell viability after 48 to 96 hrs by crystal violet staining; assay type: cell-based; conditions: chlorocebus sabaeus
# [20] = test system: Candida albicans; test: Antimicrobial activity against Candida albicans ATCC 10231 after 24 hrs by twofold serial microdilution method; assay type: functional, organism-based
# [21] = test system: Pseudomonas aeruginosa; test: Antimicrobial activity against Pseudomonas aeruginosa NCTC 6749 after 18 hrs by twofold serial microdilution method; assay type: functional, organism-based
# [22] = Cytotoxicity against BHK cells assessed as cell viability after 48 to 96 hrs by MTT assay; assay type: cell-based, Mesocricetus auratus; conditions: hamster
# [23] = test system: Pseudomonas aeruginosa; test: Antimicrobial activity against Pseudomonas aeruginosa ATCC 27863 after 18 hrs by twofold serial microdilution method; assay type: functional, organism-based
# [24] = test system: Micrococcus luteus; test: Antimicrobial activity against Micrococcus luteus ATCC 9341 at 400 ug after 18 hrs by disc-diffusion method; assay type: functional; conditions: ATCC 9341, 18 h, read-out: IZ
# Method in brief: (§3)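 Disc diffusion on Mueller-Hinton II agar per CLSI; 9 mm paper discs loaded with 400 µg compound from DMSO solution, dried, placed on agar; growth inhibition zone diameter read after 18 h at 35°C.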
# [25] = test system: Bacillus cereus; test: Antimicrobial activity against Bacillus cereus ATCC 11778 at 400 ug after 18 hrs by disc-diffusion method; assay type: functional; conditions: ATCC 11778, 18 h, read-out: IZ; method in brief: as §3
# [26] = test system: Staphylococcus epidermidis; test: Antimicrobial activity against Staphylococcus epidermidis ATCC 35984 after 18 hrs by twofold serial microdilution method; assay type: functional; conditions: ATCC 35984, 18 h
# [27] = test system: Staphylococcus epidermidis; test: Antimicrobial activity against Staphylococcus epidermidis ATCC 12228 after 18 hrs by twofold serial microdilution method; assay type: functional; conditions: ATCC 12228, 18 h
# [28] = test system: Mycobacterium tuberculosis; test: Antimycobacterial activity against drug-sensitive Mycobacterium tuberculosis Spec. 192; assay type: functional
# Method in brief: (§4)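 Classical test-tube successive-dilution method in Youmans' modification of Proskauer and Beck liquid medium with 10% bovine serum. Inoculum came from 14-day cultures. DMSO stock was 10 mg/mL, diluted geometrically in medium. Tubes were incubated at 37 °C. Concentrations tested were 3.1, 6.2, 12.5, 25, 50 and 100 µg/ml. MIC is the minimum concentration inhibiting growth relative to compound-free tubes.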
# [29] = test system: Staphylococcus aureus; test: Antimicrobial activity against Staphylococcus aureus NCTC 4163 after 18 hrs by twofold serial microdilution method; assay type: functional; conditions: NCTC 4163, 18 h
# [30] = test system: Enterococcus hirae; test: Antimicrobial activity against Enterococcus hirae ATCC 10541 at 400 ug after 18 hrs by disc-diffusion method; assay type: functional; method in brief: as §3
# [31] = test system: Micrococcus luteus; test: Antimicrobial activity against Micrococcus luteus ATCC 10240 at 400 ug after 18 hrs by disc-diffusion method; assay type: functional; conditions: ATCC 10240, 18 h, read-out: IZ; method in brief: as §3
# [32] = test system: Staphylococcus aureus; test: Antimicrobial activity against Staphylococcus aureus ATCC 25923 at 400 ug after 18 hrs by disc-diffusion method; assay type: functional; conditions: ATCC 25923, 18 h, read-out: IZ; method in brief: as §3
# [33] = test system: Enterococcus faecalis; test: Antimicrobial activity against Enterococcus faecalis ATCC 29212 at 400 ug after 18 hrs by disc-diffusion method; assay type: functional; conditions: ATCC 29212, 18 h, read-out: IZ; method in brief: as §3
# [34] = test system: Bacillus subtilis; test: Antimicrobial activity against Bacillus subtilis ATCC 6633 at 400 ug after 18 hrs by disc-diffusion method; assay type: functional; conditions: ATCC 6633, 18 h, read-out: IZ; method in brief: as §3
# [35] = test system: Staphylococcus aureus; test: Antimicrobial activity against Staphylococcus aureus ATCC 29213 after 18 hrs by twofold serial microdilution method; assay type: functional; conditions: ATCC 29213, 18 h
# [36] = test system: Staphylococcus aureus; test: Antimicrobial activity against Staphylococcus aureus ATCC 6538 after 18 hrs by twofold serial microdilution method; assay type: functional; conditions: ATCC 6538, 18 h
# [37] = test system: Staphylococcus epidermidis; test: Antimicrobial activity against Staphylococcus epidermidis ATCC 12228 at 400 ug after 18 hrs by disc-diffusion method; assay type: functional; conditions: ATCC 12228, 18 h, read-out: IZ; method in brief: as §3
# [38] = test system: Staphylococcus aureus; test: Antimicrobial activity against Staphylococcus aureus ATCC 25923 after 18 hrs by twofold serial microdilution method; assay type: functional; conditions: ATCC 25923, 18 h
# [39] = test system: Staphylococcus epidermidis; test: Antimicrobial activity against Staphylococcus epidermidis ATCC 35984 at 400 ug after 18 hrs by disc-diffusion method; assay type: functional; conditions: ATCC 35984, 18 h, read-out: IZ; method in brief: as §3
# [40] = test system: Staphylococcus aureus; test: Antimicrobial activity against Staphylococcus aureus ATCC 29213 at 400 ug after 18 hrs by disc-diffusion method; assay type: functional; conditions: ATCC 29213, 18 h, read-out: IZ; method in brief: as §3
# [41] = test system: Staphylococcus aureus; test: Antimicrobial activity against Staphylococcus aureus NCTC 4163 at 400 ug after 18 hrs by disc-diffusion method; assay type: functional; conditions: NCTC 4163, 18 h, read-out: IZ; method in brief: as §3
# [42] = test system: Staphylococcus aureus; test: Antimicrobial activity against Staphylococcus aureus ATCC 6538 at 400 ug after 18 hrs by disc-diffusion method; assay type: functional; conditions: ATCC 6538, 18 h, read-out: IZ; method in brief: as §3
# [43] = test system: Proteus vulgaris; test: Antimicrobial activity against Proteus vulgaris NCTC 4635 at 400 ug after 18 hrs by disc-diffusion method; assay type: functional; method in brief: as §3
# [44] = test system: Mycobacterium tuberculosis; test: Antimycobacterial activity against Mycobacterium tuberculosis H37Rv ATCC 25618; assay type: functional; method in brief: as §4
structure (smiles),measurement,setting,value
FC(F)(F)c1cccc(NC(=S)Nc2ccccc2Br)c1,EC50,[1],> 50 µM
same,EC50,[2],> 59 µM
same,EC50,[3],> 100 µM
same,EC50,[4],> 50 µM
same,Activity,[5],inactive
same,EC50,[6],> 50 µM
same,CC50,[7],> 100 µM
same,Activity,[8],inactive
same,Activity,[9],inactive
same,EC50,[10],> 50 µM
same,Activity,[11],inactive
same,CC50,[12],36 µM
same,EC50,[13],> 36 µM
same,Activity,[14],inactive
same,Activity,[15],inactive
same,Activity,[16],inactive
same,EC50,[17],> 50 µM
same,EC50,[18],> 59 µM
same,CC50,[19],50 µM
same,Activity,[20],inactive
same,Activity,[21],inactive
same,CC50,[22],59 µM
same,Activity,[23],inactive
FC(F)(F)c1cccc(NC(S)=NCCN2CCOCC2)c1,EC50,[1],> 100 µM
same,EC50,[2],> 100 µM
same,EC50,[3],> 100 µM
same,EC50,[4],> 100 µM
same,Activity,[5],inactive
same,EC50,[6],> 100 µM
same,CC50,[7],> 100 µM
same,Activity,[8],inactive
same,Activity,[9],inactive
same,EC50,[10],> 100 µM
same,Activity,[11],inactive
same,CC50,[12],> 100 µM
same,EC50,[13],> 100 µM
same,Activity,[14],inactive
same,Activity,[15],inactive
same,Activity,[16],inactive
same,EC50,[17],> 100 µM
same,EC50,[18],> 100 µM
same,CC50,[19],> 100 µM
same,Activity,[20],inactive
same,Activity,[21],inactive
same,CC50,[22],> 100 µM
same,Activity,[23],inactive
CSCCCNC(=S)Nc1cccc(C(F)(F)F)c1,zone of inhibition at 400 µg/disc,[24],20 mm
same,EC50,[1],> 100 µM
same,zone of inhibition at 400 µg/disc,[25],19 mm
same,EC50,[2],> 100 µM
same,MIC,[26],64 µg/mL
same,MIC,[27],32 µg/mL
same,EC50,[3],> 100 µM
same,MIC,[28],100 µg/mL
same,EC50,[4],> 100 µM
same,MIC,[29],32 µg/mL
same,EC50,[6],> 100 µM
same,CC50,[7],> 100 µM
same,EC50,[10],> 100 µM
same,inhibition zone (IZ),[30],inactive
same,zone of inhibition at 400 µg/disc,[31],16 mm
same,zone of inhibition at 400 µg/disc,[32],18 mm
same,zone of inhibition at 400 µg/disc,[33],13 mm
same,zone of inhibition at 400 µg/disc,[34],18 mm
same,CC50,[12],43 µM
same,MIC,[35],32 µg/mL
same,EC50,[13],> 43 µM
same,MIC,[36],32 µg/mL
same,EC50,[17],> 100 µM
same,zone of inhibition at 400 µg/disc,[37],20 mm
same,MIC,[38],32 µg/mL
same,EC50,[18],> 100 µM
same,zone of inhibition at 400 µg/disc,[39],16 mm
same,zone of inhibition at 400 µg/disc,[40],18 mm
same,zone of inhibition at 400 µg/disc,[41],19 mm
same,CC50,[19],> 100 µM
same,zone of inhibition at 400 µg/disc,[42],18 mm
same,inhibition zone (IZ),[43],inactive
same,CC50,[22],> 100 µM
same,MIC,[44],50 µg/mL
